Test results from article PMC8811920 (ACS Omega, 2022).

Key:
[1] = DPPH radical scavenging assay; conditions: 10 μL sample + 190 μL DPPH, 30 min, 37 °C
Outline: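 10 μL sample mixed with 190 μL DPPH solution in microplate and held 30 min at 37 °C. Absorbance read spectrophotometrically. % scavenging = (1 − Abs/Abc) × 100, where Abc is the reagent-only negative control; SC50 also described. Ascorbic acid as standard. Triplicate.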

[2] = tested on: α-amylase; assay: α-Amylase inhibition assay; assay type: biochemical; conditions: 10 μL sample, 4 mg/mL in DMSO
Outline: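 Mix in pH 6.8 phosphate buffer: α-amylase (0.14 U/mL), 10 μL sample (4 mg/mL in DMSO) and starch (2 mg/mL); 30 min at 50 °C. Stopped with 1 M HCl, then iodine/KI reagent (5 mM each) added. Read at 540 nm. Acarbose positive control at 5−200 μg/mL. Sample-free well taken as 100% activity; blank lacked sample and enzyme.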

[3] = tested on: Salmonella typhi; assay: Antibacterial assay of isolated compounds, S. typhi; assay type: cell-based; conditions: cefixime positive control
[4] = tested on: S. setubal; assay: Antibacterial assay of isolated compounds, S. setubal; assay type: cell-based; conditions: cefixime positive control
[5] = tested on: urease; assay: Urease inhibition assay; assay type: biochemical; conditions: 10 μL sample, 4 mg/mL in DMSO
Outline: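 Mix: 25 μL urease, 50 μL phosphate buffer (3 mM, pH 4.5, containing 100 mM urea) and 10 μL sample (4 mg/mL in DMSO); 15 min at 30 °C. Ammonia detected by phenol–nitroprusside reagent plus alkaline hypochlorite, then 50 min at 30 °C. Read at 630 nm. Thiourea as control. % inhibition = (OD blank − OD sample)/OD blank × 100.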

[6] = tested on: E. aerogenes; assay: Antibacterial assay of isolated compounds, E. aerogenes; assay type: cell-based, Escherichia aerogenes; conditions: cefixime positive control
[7] = tested on: lipase; assay: Lipase inhibition assay; assay type: biochemical; conditions: 50 μL sample, 4 mg/mL in DMSO
Outline: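 Lipase dissolved at 10 mg/mL in ultrapure water, spun 5 min at 16,000 rpm; supernatant used. Assay buffer 100 mM Tris, pH 8.2. Mix: 350 μL buffer, 150 μL lipase, 50 μL sample (4 mg/mL in DMSO). Started with 450 μL substrate: 0.08% v/v olive oil in 5 mM sodium acetate pH 5.0 with 1% Triton X-100. Incubated 2 h at 37 °C, spun, read at 400 nm. Orlistat standard. % inhibition = (OD blank − OD sample)/OD blank × 100.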

[8] = tested on: S. aureus (ATCC # 6538); assay: Antibacterial disc diffusion, S. aureus; assay type: cell-based, Staphylococcus aureus; conditions: isolated compounds; cefixime positive control
[9] = Total reducing power; conditions: sample 4 mg/mL in DMSO, ascorbic acid equivalents
Outline: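 200 μL sample (4 mg/mL in DMSO) mixed with 400 μL phosphate buffer (0.2 mol/L, pH 6.6) and 1% potassium ferricyanide; 20 min at 50 °C. Added 10% trichloroacetic acid and centrifuged 10 min at 3000 rpm. 200 μL of upper layer mixed with 0.1% FeCl3 and read at 630 nm. Expressed as μg ascorbic acid equivalent/mg extract from a calibration curve. Triplicate.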

[10] = Total antioxidant capacity; conditions: sample 4 mg/mL in DMSO, ascorbic acid equivalents
Outline: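 100 μL sample (4 mg/mL in DMSO) mixed with 900 μL phosphomolybdenum reagent (0.6 M H2SO4, 28 mM sodium phosphate, 4 mM ammonium molybdate). Heated 90 min at 95 °C, cooled to room temperature, and 200 μL read at 630 nm. Quantified against an ascorbic acid calibration curve as μg AAE/mg extract. Triplicate.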

[11] = tested on: M. luteus; assay: Antibacterial assay of isolated compounds, M. luteus; assay type: cell-based; conditions: cefixime positive control

SMILES | DPPH % (free-radical scavenging) [1] [%] | amylase inhibition (%) [2] [%] | antibacterial ZOI, S. typhi [3] [mm] | antibacterial ZOI, S. setubal [4] [mm] | urease inhibition (%) [5] [%] | antibacterial ZOI, E. aerogenes [6] [mm] | lipase inhibition (%) [7] [%] | antibacterial ZOI, S. aureus [8] [mm] | TRP [9] [μgAAE/mg extract] | TAC [10] [μgAAE/mg extract] | antibacterial ZOI, M. luteus [11] [mm] | also measured
C=C(C)[C@@H]1CC[C@]2(C)CC[C@]3(C)[C@H](CC[C@@H]4[C@@]5(C)CC[C@H](O)C(C)(C)[C@@H]5CC[C@]43C)[C@@H]12 [compound 1, lup-20(29)-en-3β-ol] | 68.8 ± 1.1 | 16.0 ± 0.4 | 18 ± 1.3 | 12 ± 1.3 | 85.8 ± 0.9 | 14 ± 1.1 | 84.0 ± 0.8 | 14 ± 1.2 | 96.9 ± 1.6 | 55.5 ± 1.3 | 15 ± 1.1 | DPPH % (free-radical scavenging) ([1]; listed as lupeol): 68.8%; antibacterial ZOI, S. typhi ([3]; listed as lupeol): 18 mm; TRP ([9]; listed as lupeol): 96.9 μgAAE/mg extract
CCCCCCCCCCCCCCCCCCCCCCCCCCCCCCO [compound 2, 1-triacontanol] | 59.4 ± 2.1 | 29.9 ± 1.4 | 10 ± 1.3 | 15 ± 1.2 | 82.5 ± 0.8 | 15 ± 1.4 | 50.8 ± 0.9 | 9 ± 1.3 | 55.2 ± 1.8 | 89.5 ± 1.6 | 10 ± 0.9 | antibacterial ZOI, S. setubal ([4]; listed as 1-triacontanol): 15 mm; antibacterial ZOI, E. aerogenes ([6]; listed as 1-triacontanol): 15 mm; TAC ([10]; listed as 1-triacontanol): 89.5 μgAAE/mg extract
COC(=O)c1ccccc1 [compound 3, methyl benzoate] | 49.4 ± 1.9 | 26.2 ± 0.5 | 10 ± 1.1 | 13 ± 1.1 | 55.1 ± 1.2 | 15 ± 1.1 | 50.3 ± 0.5 | 7 ± 0.8 | 45.2 ± 1.6 | 82.5 ± 1.3 | 14 ± 1.1 | TAC ([10]; listed as methyl benzoate): 82.5 μgAAE/mg extract
O=C(O)c1ccccc1 [compound 4, benzoic acid] | 50.8 ± 1.6 | 36.5 ± 0.9 | 15 ± 1.5 | 15 ± 1.7 | 65.8 ± 0.6 | 12 ± 1.4 | 58.9 ± 0.7 | 12 ± 1.6 | 59.5 ± 1.5 | 60.6 ± 1.8 | 13 ± 1.2 | antibacterial ZOI, S. typhi ([3]; listed as benzoic acid): 15 mm
C[C@H]1[C@H](C)CC[C@]2(C(=O)O)CC[C@]3(C)C(=CC[C@@H]4[C@@]5(C)CC[C@H](O)C(C)(C)[C@@H]5CC[C@]43C)[C@H]12 [compound 5, 3β-hydroxy-urs-12-en-28-oic acid] | 58.6 ± 1.7 | 48.9 ± 0.6 | 16 ± 1.8 | 13 ± 1.2 | 78.8 ± 0.5 | 12 ± 1.3 | 76.6 ± 0.8 | 13 ± 1.3 | 76.2 ± 1.5 | 70.4 ± 1.8 | 14 ± 1.4 | antibacterial ZOI, S. typhi ([3]; listed as ursolic acid): 16 mm
O=C(O)c1cccc(O)c1 [compound 6, 3-hydroxybenzoic acid] | 65.8 ± 1.6 | 31.5 ± 0.8 | 16 ± 1.5 | 14 ± 1.7 | 59.8 ± 0.6 | 15 ± 1.4 | 51.9 ± 0.7 | 15 ± 1.6 | 62.5 ± 1.3 | 66.6 ± 1.5 | 15 ± 1.2 | DPPH % (free-radical scavenging) ([1]; listed as 3-Hydroxybenzoic acid): 65.8%
